In data set [1] the test system is Jurkat. The data set is described as follows: Inhibition of TNFalpha-induced NF-kappaB activation in human Jurkat cells at 10 to 55 uM after 24 hrs by electrophoretic mobility shift assay. It is filed as cell-based. The essentials: (§1)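 Jurkat T cells (3 × 10⁵ cells/mL) in RPMI 1640 with 10% FCS were preincubated 24 h with compound at 10, 20, 30 or 55 µM. They were then stimulated 1 h with rh-TNF-α 2.5 ng/mL. Nuclear extracts were probed with a [γ-³³P]-labelled NF-κB consensus oligonucleotide. Specificity was checked with a 100-fold molar excess of unlabelled oligo. Bands were quantified densitometrically by phosphorimager.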

Data set [2] has as its system NIH3T3. The data set is described as follows: Antimigratory activity against Swiss albino mouse 3T3 cells assessed as increase of cell numbers at 1 to 20 uM after 12 hrs by scratch-wound assay. It is filed as functional, cell-based. The essentials: (§2)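 Swiss 3T3 albino mouse fibroblasts, cultured in DMEM with 10% FCS and penicillin/streptomycin at 37 °C, 5% CO2. A scratch wound was made in the confluent monolayer. Compounds were tested at 1, 10 and 20 µM. PDGF 2 ng/mL served as positive control and a DMSO-only well as reference. The % increase in cells migrating and proliferating into the wounded area was read after 12 h. At least triplicate runs, mean ± SEM.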

Data set [3] concerns the target Mitogen-activated protein kinase 14 (Homo sapiens, UniProt Q16539). The data set is described as follows: Inhibition of p38alpha after 1 hr by ELISA. On the technique in general: ELISA stands for enzyme-linked immunosorbent assay.
For data set [4], the system named is NIH3T3. In words: Antimigratory activity against Swiss albino mouse 3T3 cells assessed as increase of cell numbers at 1 uM after 12 hrs by scratch-wound assay. It is filed as functional, cell-based. The essentials:
as §2

Data set [5] has as its system NIH3T3. In words: Antimigratory activity against Swiss albino mouse 3T3 cells assessed as increase of cell numbers at 10 uM after 12 hrs by scratch-wound assay. It is filed as functional, cell-based. A digest of the protocol: as §2
In data set [6] the test system is Jurkat. In words: Inhibition of TNF-alpha-induced NFkappaB activation in human Jurkat cells at 30 to 55 uM after 24 hrs by electrophoretic mobility shift assay. The data set is classed as cell-based. A digest of the protocol: as §1
For orientation: A gel shift assay detects complexes by their altered migration in electrophoresis.

The test system of data set [7] is Jurkat. The data set is described as follows: Inhibition of TNF-alpha-induced NFkappaB activation in human Jurkat cells at 10 to 20 uM after 24 hrs by electrophoretic mobility shift assay. The data set is classed as cell-based. The essentials:
as §1

Data set [8] deals with Jurkat. In words: Cytotoxicity against human Jurkat cells at 55 uM after 22 hrs by MTT assay. It is filed as cell-based. (Tetrazolium dyes change colour on reduction, which living cells bring about.)
Data set [9] concerns NIH3T3. In words: Antimigratory activity against Swiss albino mouse 3T3 cells assessed as increase of cell numbers at 2 ng/ml after 12 hrs by scratch-wound assay. It is filed as functional. The essentials: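 Swiss 3T3 albino mouse fibroblasts were grown in DMEM with 10% fetal calf serum and penicillin/streptomycin at 37 °C and 5% CO2, and a scratch wound was made in the monolayer. PDGF (2 ng/mL) was incubated for 12 h. Read-out was the % of cells that migrated into and proliferated in the wounded area, relative to a cells-plus-DMSO control. At least triplicate; mean ± SEM.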

Molecules are shown by their SMILES. Calls of active or inactive are those of the source. The rule behind the calls is not given here.

Chain of Mitogen-activated protein kinase 14 (Q16539 whole entry): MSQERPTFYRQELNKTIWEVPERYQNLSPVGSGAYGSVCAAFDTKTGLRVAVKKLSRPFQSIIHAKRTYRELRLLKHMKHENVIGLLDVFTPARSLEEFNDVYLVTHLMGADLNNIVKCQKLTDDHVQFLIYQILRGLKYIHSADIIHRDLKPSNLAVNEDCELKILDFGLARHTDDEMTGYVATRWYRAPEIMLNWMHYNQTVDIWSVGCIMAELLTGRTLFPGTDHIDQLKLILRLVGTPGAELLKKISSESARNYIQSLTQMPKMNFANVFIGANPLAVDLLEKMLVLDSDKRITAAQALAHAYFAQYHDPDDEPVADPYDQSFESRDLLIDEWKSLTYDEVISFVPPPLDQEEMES

For the compound `COc1cc(/C=C/C(=O)O[C@@H]2Cc3c(O)cc(O)cc3O[C@@H]2c2cc(O)c(O)c(O)c2)ccc1O`, in [1], the result was Active.
As to `COc1c(O)cc([C@H]2Oc3cc(O)cc(O)c3C[C@H]2OC(=O)c2cc(O)c(O)c(O)c2)cc1O`, the outcome in data set [1] and in [2] was Active.
For orientation: IC50 means the concentration that gives 50% inhibition. Read a low IC50 as greater potency in that assay. For the compound `COc1c(O)cc([C@H]2Oc3cc(O)cc(O)c3C[C@H]2O)cc1O`, the outcome in data set [1] was Active. The same compound gave a half-inhibitory concentration (IC50) in [3] of 39.2 µM.
For `COc1ccc([C@H]2Oc3cc(O)cc(O)c3C[C@H]2OC(=O)c2cc(O)c(O)c(O)c2)cc1O`, in data set [4], the result was Active. Further, the result in data set [5] was inactive.
For `COc1c(O)cc([C@H]2Oc3cc(O)cc(O)c3C[C@@H]2O)cc1O`, the result in [1] and in data set [2] was Active.
As for `COc1cc([C@H]2CC(=O)Oc3cc(O)c4c(c32)O[C@H](c2cc(O)c(OC)c(O)c2)[C@@H](O)C4)ccc1O`, the result in [6] was inactive. Further, the outcome in data set [2] and in data set [7] was Active. For the same compound, 50.8 µM corresponded to half-maximal inhibition in data set [3] (IC50). Further, in data set [8], the Activity came out at 11%.
Compound `O=C(O[C@@H]1Cc2c(O)cc(O)cc2O[C@@H]1c1ccc(O)c(O)c1)c1cc(O)c(O)c(O)c1` [EPICATECHIN GALLATE] registered a 50% inhibitory concentration (IC50) in [3] of 1.47 µM. Further, in [4], the outcome was Active. The result in [5] was inactive.
On to `O=C(O[C@@H]1Cc2c(O)cc(O)cc2O[C@@H]1c1cc(O)c(O)c(O)c1)c1cc(O)c(O)c(O)c1` [EPIGALOCATECHIN GALLATE], for which the Activity in [9] came out at 59.5%. Moreover, the result in [1] and in [2] was Active. The IC50 in data set [3] was 2.21 µM.

Values taken from ChEMBL document CHEMBL1649352, “Catechin derivatives from Parapiptadenia rigida with in vitro wound-healing properties” (J Nat Prod, 2010).
